Series [1] concerns C. albicans clinical isolate CaCi-2. Put plainly: CaCi-2 growth inhibition in the presence of fluconazole. In kind it is cell-based, Candida albicans. The method, boiled down: (§1)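 Candida albicans clinical isolates were incubated with test compound and a fixed 8 μg/mL fluconazole at 37 °C for 48 h. Growth inhibition was read by Alamar blue fluorometry. Values are the average of at least three runs.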

For series [2], the system named is C. albicans clinical isolate CaCi-8. Briefly: CaCi-8 growth inhibition in the presence of fluconazole. In kind it is cell-based, Candida albicans. The following applies: at approximately 1 μM, with fluconazole. Put shortly:
as §1

Series [3] relates to CaCi-2. Briefly: CaCi-2 growth inhibition in the absence of fluconazole. The class given is cell-based, Candida albicans.
A further series relates to murine 3T3 fibroblasts. Briefly: Mammalian fibroblast toxicity counterscreen. In kind it is cell-based. (In general: The purpose of a counterscreen is to sort out artefacts and off-target activity.)
The subject of series [4] is Hsp90-dependent signaling pathway. Briefly: Yeast reporter assay, Hsp90-dependent signaling. The class given is cell-based. The following applies: Saccharomyces cerevisiae, read-out: IC50 Hsp90-dependent signaling pathway. For orientation: In a reporter assay the amount or activity of a reporter protein is the signal.
Series [5] has as its system calcineurin-dependent signaling pathway. Put plainly: Yeast reporter assay, calcineurin-dependent signaling. The class given is cell-based. The following applies: Saccharomyces cerevisiae, read-out: IC50 calcineurin-dependent signaling pathway.
Another series is described as follows: Aqueous. The following applies: aqueous / PBS solution, in words. The class given is physicochemical.
The test system of series [6] is CaCi-2. Put plainly: Fluconazole MIC determination, CaCi-2. In kind it is cell-based. The following applies: Candida albicans, read-out: MIC for CaCi-2.
Another series concerns CaCi-8. Briefly: Fluconazole MIC determination, CaCi-8. In kind it is cell-based. The following applies: Candida albicans, read-out: MIC for CaCi-8.

≈ marks a conversion by molar mass, not a printed value. Some results are limits rather than exact numbers.

As usually defined, the IC50 is the midpoint of a concentration-inhibition curve. One may read the inhibition as how much of the control response was suppressed. For orientation: MIC means the lowest concentration found to suppress growth.

As for `O=C(c1ccc(Cl)cc1)N1CCN(c2ccnc3cc(Cl)ccc23)CC1` [Compound 1], in [1] (at approximately 1 μM, with fluconazole), the “Growth inhibition of CaCi-2” value is 97–100%. For the same molecule, the “Growth inhibition of CaCi-8” value in series [2] is reported as 97–100%. The “Effect on CaCi-2 in the absence of fluconazole” value with CaCi-2 [3] is given as “no discernible effect”. Moreover, the “Concentration up to which murine 3T3 fibroblasts showed no response” value with murine 3T3 fibroblasts was > 26 µM. For the same molecule, the half-maximal inhibitory concentration (IC50) in [4] and in series [5] was > 26 µM throughout. In addition, the Solubility result in the series “Aqueous” is on record as “poor aqueous solubility”.

Consider `COC1=C2C[C@@H](C)C[C@H](OC)[C@H](O)[C@@H](C)/C=C(\C)[C@H](OC(N)=O)[C@@H](OC)/C=C\C=C(/C)C(=O)NC(=CC1=O)C2=O` [Geldanamycin], for which the inhibition at 10 µM in [1] (Candida albicans, read-out: Growth inhibition (control)) is 100%.

Take `OC(Cn1cncn1)(Cn1cncn1)c1ccc(F)cc1F` [fluconazole]: in [1] (Candida albicans, read-out: Baseline growth inhibition in CaCi-2), the inhibition at 8 µg/mL was 60 to 80%. The MIC with CaCi-2 [6] came out at 2 µg/mL (≈ 6.53 µM); in the series with CaCi-8, 8 µg/mL (≈ 26.1 µM).

These data come from publication PMC3287054 (Bioorganic & medicinal chemistry letters, 2011).
